Measurements published in ChEMBL document CHEMBL3588757, “Structure-based design, synthesis and biological testing of piperazine-linked bis-epipodophyllotoxin etoposide analogs” (Bioorg Med Chem, 2015).
Calls of active or inactive are those of the source. No cut-off for these calls is given here.

Key:
K562 [1] = test: Relative resistance, ratio of IC50 for etoposide-resistant human K/VP.5 cells to IC50 for human K562 cells; assay type: functional
[2] = target: DNA topoisomerase 2-alpha (Homo sapiens) (UniProt P11388); test: Inhibition of full-length human recombinant topoisomerase 2-alpha mediated relaxation and cleavage of supercoiled pBR322 plasmid DNA to linear DNA by ethidium bromide staining based gel electrophoresis assay
Summary of the method: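 Recombinant full-length human topoisomerase IIα with supercoiled pBR322 DNA at 37 °C. Components mixed on ice before drug addition. Complexes trapped with SDS; products run on ethidium bromide gels. Linear DNA identified against a HindIII-linearized marker; repeated on three days.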

K562 [3] = test: Induction of DNA double strand breaks in human K562 cells assessed as increase in gamma-H2AX level at 25 uM after 4 hrs by chemiluminescence analysis; assay type: functional, cell-based
Summary of the method: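 K562 cells (3.4 × 10^5/mL) exposed 4 h at 37 °C to 25 µM drug or DMSO. Lysed in Tris pH 6.7/SDS buffer; 50 µg protein on 14% SDS-PAGE, PVDF blot. Rabbit anti-γH2AX (1:1000, overnight), GAPDH loading control, HRP secondary. Chemiluminescence imaged by CCD.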

SF-295 [4] = test: Cytotoxicity against human SF295 cells assessed as cell growth at 50 uM by SRB assay; assay type: functional; conditions: read-out: Activity
UACC-62 = test: Cytotoxicity against human UACC62 cells assessed as cell growth at 50 uM by SRB assay; assay type: functional; conditions: read-out: Activity
RXF 393 [5] = test: Cytotoxicity against human RXF393 cells assessed as cell growth at 50 uM by SRB assay; assay type: functional; conditions: read-out: Activity
DU-145 [6] = test: Cytotoxicity against human DU145 cells assessed as cell growth at 50 uM by SRB assay; assay type: functional; conditions: read-out: Activity
Summary of the method: (§1)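 Measured in the NCI-60 human tumour cell line panel using five-dose testing. Growth was recorded at each dose for each cell line, and a GI50 was derived for each line.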

[7] = Cytotoxicity against human Hs578T cells assessed as cell growth at 50 uM by SRB assay; assay type: functional; conditions: Hs-578T, read-out: Activity; summary of the method: as §1
MOLT-4 = test: Cytotoxicity against human MOLT4 cells by SRB assay; assay type: functional
Summary of the method: (§2)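 NCI-60 panel screen; 5-dose testing giving GI50 per cell line, plus a single 10 µM one-dose test. Method details not given beyond the NCI screen.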

HCT-15 [8] = test: Cytotoxicity against human HCT15 cells by SRB assay; assay type: functional; summary of the method: as §1
SW-620 = test: Cytotoxicity against human SW620 cells by SRB assay; assay type: functional; summary of the method: as §2
OVCAR-4 = test: Cytotoxicity against human OVCAR4 cells by SRB assay; assay type: functional; summary of the method: as §2
[9] = Cytotoxicity against human NCI-ADR-RES cells by SRB assay; assay type: functional; summary of the method: as §2
MDA-MB-468 = test: Cytotoxicity against human MDA-MB-468 cells by SRB assay; assay type: functional; summary of the method: as §2
NCI-H322M [10] = test: Cytotoxicity against human NCI-H322M cells assessed as cell growth at 0.005 uM by SRB assay; assay type: functional; conditions: read-out: Activity
HCT-15 [11] = test: Cytotoxicity against human HCT15 cells assessed as cell growth at 0.005 uM by SRB assay; assay type: functional; conditions: read-out: Activity; summary of the method: as §1
SF-268 [12] = test: Cytotoxicity against human SF268 cells assessed as cell growth at 0.005 uM by SRB assay; assay type: functional; conditions: read-out: Activity
LOX IMVI = test: Cytotoxicity against human LOXIMVI cells assessed as cell growth at 0.005 uM by SRB assay; assay type: functional; conditions: read-out: Activity
OVCAR-5 = test: Cytotoxicity against human OVCAR5 cells assessed as cell growth at 0.005 uM by SRB assay; assay type: functional; conditions: read-out: Activity
[13] = Cytotoxicity against human NCI-ADR-RES cells assessed as cell growth at 0.005 uM by SRB assay; assay type: functional; conditions: read-out: Activity
ACHN = test: Cytotoxicity against human ACHN cells assessed as cell growth at 0.005 uM by SRB assay; assay type: functional; conditions: read-out: Activity
TK-10 = test: Cytotoxicity against human TK10 cells assessed as cell growth at 0.05 uM by SRB assay; assay type: functional; conditions: read-out: Activity
DU-145 [14] = test: Cytotoxicity against human DU145 cells assessed as cell growth at 0.05 uM by SRB assay; assay type: functional; conditions: read-out: Activity; summary of the method: as §1
HOP-62 [15] = test: Cytotoxicity against human HOP62 cells assessed as cell growth at 0.5 uM by SRB assay; assay type: functional; conditions: read-out: Activity; summary of the method: as §1
COLO 205 = test: Cytotoxicity against human COLO205 cells assessed as cell growth at 0.5 uM by SRB assay; assay type: functional; conditions: read-out: Activity
SF-539 = test: Cytotoxicity against human SF539 cells assessed as cell growth at 0.5 uM by SRB assay; assay type: functional; conditions: read-out: Activity
SK-MEL-2 = test: Cytotoxicity against human SK-MEL-2 cells assessed as cell growth at 0.5 uM by SRB assay; assay type: functional; conditions: read-out: Activity
IGROV-1 = test: Cytotoxicity against human IGROV1 cells assessed as cell growth at 0.5 uM by SRB assay; assay type: functional; conditions: read-out: Activity; summary of the method: as §1
BT-549 = test: Cytotoxicity against human BT549 cells assessed as cell growth at 0.5 uM by SRB assay; assay type: functional; conditions: read-out: Activity
NCI-H322M [16] = test: Cytotoxicity against human NCI-H322M cells assessed as cell growth at 5 uM by SRB assay; assay type: functional; conditions: read-out: Activity
SF-268 [17] = test: Cytotoxicity against human SF268 cells assessed as cell growth at 5 uM by SRB assay; assay type: functional; conditions: read-out: Activity
SF-295 [18] = test: Cytotoxicity against human SF295 cells assessed as cell growth at 5 uM by SRB assay; assay type: functional; conditions: read-out: Activity
OVCAR-8 = test: Cytotoxicity against human OVCAR8 cells assessed as cell growth at 5 uM by SRB assay; assay type: functional; conditions: read-out: Activity
RXF 393 [19] = test: Cytotoxicity against human RXF393 cells assessed as cell growth at 5 uM by SRB assay; assay type: functional; conditions: read-out: Activity
SR = test: Cytotoxicity against human SR cells assessed as cell growth at 50 uM by SRB assay; assay type: functional; conditions: read-out: Activity
HOP-62 [20] = test: Cytotoxicity against human HOP62 cells assessed as cell growth at 50 uM by SRB assay; assay type: functional; conditions: read-out: Activity; summary of the method: as §1
NCI-H460 = test: Cytotoxicity against human NCI-H460 cells assessed as cell growth at 50 uM by SRB assay; assay type: functional; conditions: read-out: Activity
NCI-H522 = test: Cytotoxicity against human NCI-H522 cells assessed as cell growth at 50 uM by SRB assay; assay type: functional; conditions: read-out: Activity
[21] = read-out: LC50 (the source's name)
[22] = read-out: pLC50 (the source's name) (converted)

Chain of DNA topoisomerase 2-alpha (Homo sapiens) (P11388 whole entry): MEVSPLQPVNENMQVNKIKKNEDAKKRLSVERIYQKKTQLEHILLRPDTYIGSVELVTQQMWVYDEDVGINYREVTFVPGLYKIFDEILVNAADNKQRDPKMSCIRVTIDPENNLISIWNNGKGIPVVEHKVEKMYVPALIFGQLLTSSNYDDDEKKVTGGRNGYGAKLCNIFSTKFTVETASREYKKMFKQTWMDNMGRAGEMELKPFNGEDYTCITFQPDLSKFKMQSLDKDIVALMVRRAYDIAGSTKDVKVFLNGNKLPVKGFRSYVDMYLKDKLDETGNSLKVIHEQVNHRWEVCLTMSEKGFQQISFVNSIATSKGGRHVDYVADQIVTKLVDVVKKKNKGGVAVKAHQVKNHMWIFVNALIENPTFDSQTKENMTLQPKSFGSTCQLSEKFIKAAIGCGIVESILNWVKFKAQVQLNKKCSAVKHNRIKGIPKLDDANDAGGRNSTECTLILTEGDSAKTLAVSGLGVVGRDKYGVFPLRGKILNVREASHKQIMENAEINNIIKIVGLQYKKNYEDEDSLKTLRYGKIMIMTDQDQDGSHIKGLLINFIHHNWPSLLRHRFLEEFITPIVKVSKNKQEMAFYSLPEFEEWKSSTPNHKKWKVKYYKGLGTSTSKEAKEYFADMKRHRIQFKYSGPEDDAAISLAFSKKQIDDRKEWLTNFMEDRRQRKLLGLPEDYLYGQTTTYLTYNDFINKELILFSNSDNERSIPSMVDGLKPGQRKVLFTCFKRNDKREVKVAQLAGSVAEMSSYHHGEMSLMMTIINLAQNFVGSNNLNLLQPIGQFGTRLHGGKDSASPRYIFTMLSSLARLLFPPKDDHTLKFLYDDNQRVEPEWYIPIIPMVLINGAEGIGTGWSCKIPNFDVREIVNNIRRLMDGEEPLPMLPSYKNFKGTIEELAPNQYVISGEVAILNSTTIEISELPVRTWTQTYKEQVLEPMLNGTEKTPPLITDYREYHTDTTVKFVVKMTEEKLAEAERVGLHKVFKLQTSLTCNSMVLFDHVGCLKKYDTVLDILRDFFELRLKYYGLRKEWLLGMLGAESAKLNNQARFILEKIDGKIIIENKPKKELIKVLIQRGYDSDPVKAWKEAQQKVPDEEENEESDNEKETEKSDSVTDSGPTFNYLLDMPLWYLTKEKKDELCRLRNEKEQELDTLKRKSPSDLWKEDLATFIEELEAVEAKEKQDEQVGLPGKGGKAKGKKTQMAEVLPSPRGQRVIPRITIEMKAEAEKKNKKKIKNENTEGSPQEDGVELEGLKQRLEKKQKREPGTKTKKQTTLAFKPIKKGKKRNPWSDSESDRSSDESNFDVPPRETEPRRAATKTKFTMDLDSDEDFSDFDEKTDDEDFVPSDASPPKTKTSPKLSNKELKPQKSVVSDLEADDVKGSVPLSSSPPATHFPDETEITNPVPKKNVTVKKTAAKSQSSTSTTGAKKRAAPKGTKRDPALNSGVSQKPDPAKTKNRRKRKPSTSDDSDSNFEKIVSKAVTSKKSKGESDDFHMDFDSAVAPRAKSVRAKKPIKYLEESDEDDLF

COc1cc([C@@H]2c3cc4c(cc3[C@@H](NC(=O)CN3CCN(CCCCCCCCCCN5CCN(CC(=O)N[C@@H]6c7cc8c(cc7[C@@H](c7cc(OC)c(O)c(OC)c7)[C@H]7C(=O)OC[C@@H]76)OCO8)CC5)CC3)[C@H]3COC(=O)[C@H]23)OCO4)cc(OC)c1O
Ratio IC50 (K562 [1]): 2.6 | Effect on topoisomerase 2-alpha DNA cleavage (qualitative) [2]: Dose-dependent effect | Activity (K562 [3]): Active | growth at 50 µM (SF-295 [4]): -44% | growth at 50 µM (UACC-62): -30% | growth at 50 µM (RXF 393 [5]): -47% | growth at 50 µM (DU-145 [6]): -100% | growth at 50 µM [7]: -22% | GI50 (MOLT-4; read-out: GI50): 185 nM | CC50 (MOLT-4; [21]): 6020 nM | TGI (MOLT-4; read-out: TGI): 1400 nM | GI50 (MOLT-4; read-out: pGI50 (converted)): 186 nM | CC50 (MOLT-4; [22]): 6030 nM | TGI (MOLT-4; read-out: pTGI (converted)): 1410 nM | GI50 (HCT-15 [8]; read-out: GI50): 359 nM | CC50 (HCT-15 [8]; [21]): 3390 nM | TGI (HCT-15 [8]; read-out: TGI): 1240 nM | GI50 (HCT-15 [8]; read-out: pGI50 (converted)): 363 nM | CC50 (HCT-15 [8]; [22]): 3390 nM | TGI (HCT-15 [8]; read-out: pTGI (converted)): 1230 nM | GI50 (SW-620; read-out: GI50): 372 nM | CC50 (SW-620; [21]): 3380 nM | TGI (SW-620; read-out: TGI): 1330 nM | GI50 (SW-620; read-out: pGI50 (converted)): 372 nM | CC50 (SW-620; [22]): 3800 nM | TGI (SW-620; read-out: pTGI (converted)): 1320 nM | GI50 (OVCAR-4; read-out: GI50): 911 nM | CC50 (OVCAR-4; [21]): 14100 nM | TGI (OVCAR-4; read-out: TGI): 2730 nM | GI50 (OVCAR-4; read-out: pGI50 (converted)): 912 nM | CC50 (OVCAR-4; [22]): 14100 nM | TGI (OVCAR-4; read-out: pTGI (converted)): 2750 nM | GI50 ([9]; read-out: GI50): 6480 nM | CC50 [9, 21]: > 50000 nM | TGI ([9]; read-out: TGI): > 50000 nM | GI50 ([9]; read-out: pGI50 (converted)): 6460 nM | CC50 [9, 22]: > 50100 nM | TGI ([9]; read-out: pTGI): > 50100 nM | GI50 (MDA-MB-468; read-out: GI50): 844 nM | CC50 (MDA-MB-468; [21]): 16900 nM | TGI (MDA-MB-468; read-out: TGI): 2620 nM | GI50 (MDA-MB-468; read-out: pGI50 (converted)): 851 nM | CC50 (MDA-MB-468; [22]): 17000 nM | TGI (MDA-MB-468; read-out: pTGI (converted)): 2630 nM | growth at 0.005 µM (NCI-H322M [10]): 96% | growth at 0.005 µM (HCT-15 [11]): 99% | growth at 0.005 µM (SF-268 [12]): 97% | growth at 0.005 µM (LOX IMVI): 86% | growth at 0.005 µM (OVCAR-5): 95% | growth at 0.005 µM [13]: 97% | growth at 0.005 µM (ACHN): 100% | growth at 0.05 µM (TK-10): 91% | growth at 0.05 µM (DU-145 [14]): 77% | growth at 0.5 µM (HOP-62 [15]): 23% | growth at 0.5 µM (COLO 205): 72% | growth at 0.5 µM (SF-539): 13% | growth at 0.5 µM (SK-MEL-2): 74% | growth at 0.5 µM (IGROV-1): 44% | growth at 0.5 µM (BT-549): 58% | growth at 5 µM (NCI-H322M [16]): -42% | growth at 5 µM (SF-268 [17]): -34% | growth at 5 µM (SF-295 [18]): 17% | growth at 5 µM (OVCAR-8): -28% | growth at 5 µM (RXF 393 [19]): -34% | growth at 50 µM (SR): -12% | growth at 50 µM (HOP-62 [20]): -20% | growth at 50 µM (NCI-H460): -81% | growth at 50 µM (NCI-H522): -55%
